Laboratory results from ChEMBL document CHEMBL4823291, “Discovery of 5,6,7,8-tetrahydropyrido[3,4-d]pyrimidine derivatives as novel selective Axl inhibitors” (Bioorg Med Chem Lett, 2021).
In brackets after ≈: the same amount, converted by molar mass.

What was measured:
[1] = biological target: T1, Tyrosine-protein kinase Mer (Mus musculus, UniProt Q60805); assay: Inhibition of Mer in mouse BaF3 cells; assay type: cell-based
T1 sequence (Q60805 whole entry): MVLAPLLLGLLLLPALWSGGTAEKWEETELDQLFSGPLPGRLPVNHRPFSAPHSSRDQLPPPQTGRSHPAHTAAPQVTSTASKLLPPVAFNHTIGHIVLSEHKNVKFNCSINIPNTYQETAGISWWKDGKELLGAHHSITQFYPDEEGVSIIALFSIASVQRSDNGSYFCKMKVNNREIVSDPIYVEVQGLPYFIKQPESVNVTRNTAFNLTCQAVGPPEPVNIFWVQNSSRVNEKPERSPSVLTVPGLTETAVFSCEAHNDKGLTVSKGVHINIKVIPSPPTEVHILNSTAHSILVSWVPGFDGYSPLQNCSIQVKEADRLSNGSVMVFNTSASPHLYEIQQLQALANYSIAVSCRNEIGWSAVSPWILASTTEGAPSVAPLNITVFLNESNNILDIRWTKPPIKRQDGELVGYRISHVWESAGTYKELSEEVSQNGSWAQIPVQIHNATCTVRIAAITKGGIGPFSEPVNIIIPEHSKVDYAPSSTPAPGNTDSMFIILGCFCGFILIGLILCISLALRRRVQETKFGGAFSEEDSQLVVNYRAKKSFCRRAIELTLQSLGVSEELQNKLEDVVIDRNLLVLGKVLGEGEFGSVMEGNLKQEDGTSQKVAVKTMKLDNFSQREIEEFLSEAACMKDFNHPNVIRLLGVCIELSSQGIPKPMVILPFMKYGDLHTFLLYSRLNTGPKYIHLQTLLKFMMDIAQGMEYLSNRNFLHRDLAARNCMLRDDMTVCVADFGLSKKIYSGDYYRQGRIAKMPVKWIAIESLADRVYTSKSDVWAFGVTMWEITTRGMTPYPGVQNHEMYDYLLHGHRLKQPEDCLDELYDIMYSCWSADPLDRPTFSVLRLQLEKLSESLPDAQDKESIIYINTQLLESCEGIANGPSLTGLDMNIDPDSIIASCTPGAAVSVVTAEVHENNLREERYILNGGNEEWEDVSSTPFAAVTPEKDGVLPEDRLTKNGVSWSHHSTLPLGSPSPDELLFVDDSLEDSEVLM

[2] = AUC (0 to 24 hrs) in CAnN.Cg-Foxnlnu/CrlCrlj mouse plasma at 25 mg/kg, po single dose measured up to 24 hrs by liquid chromatography tandem mass spectrometry; assay type: ADME, organism-based; parameters: route oral, dose 25 mg/kg, time <=24
[3] = AUC (0 to 24 hrs) in CAnN.Cg-Foxnlnu/CrlCrlj mouse plasma at 100 mg/kg, po single dose measured up to 24 hrs by liquid chromatography tandem mass spectrometry; assay type: ADME, organism-based; parameters: route oral, dose 100 mg/kg, time <=24
CYP2C9 = CYP2C9 (Homo sapiens, UniProt P11712); assay: Time dependent inhibition of CYP2C9 in human liver microsomes assessed as enzyme remaining activity using cocktail of probe CYP as substrate at 50 uM; assay type: ADME; details: probe cocktail of CYP probe substrates, read-out: Activity
Sequence of CYP2C9 (P11712 whole entry): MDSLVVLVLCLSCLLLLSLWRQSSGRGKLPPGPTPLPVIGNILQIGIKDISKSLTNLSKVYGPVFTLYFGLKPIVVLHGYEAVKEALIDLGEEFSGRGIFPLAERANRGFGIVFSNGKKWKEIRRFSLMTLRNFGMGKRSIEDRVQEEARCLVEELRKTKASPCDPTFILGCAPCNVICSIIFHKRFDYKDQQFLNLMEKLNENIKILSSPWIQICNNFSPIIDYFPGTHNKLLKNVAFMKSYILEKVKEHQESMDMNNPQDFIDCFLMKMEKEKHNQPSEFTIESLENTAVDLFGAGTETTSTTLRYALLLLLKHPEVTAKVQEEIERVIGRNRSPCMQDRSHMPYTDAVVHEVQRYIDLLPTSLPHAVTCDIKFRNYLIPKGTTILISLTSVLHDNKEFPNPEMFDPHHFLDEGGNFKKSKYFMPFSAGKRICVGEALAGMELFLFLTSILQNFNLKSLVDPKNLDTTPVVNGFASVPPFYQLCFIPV
In short: (§1)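 Time-dependent CYP inhibition in human liver microsomes, with test compound at 50 µM and a cocktail of probe CYP substrates.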

CYP1A2 = biological target: T2, CYP1A2 (Homo sapiens, UniProt P05177); assay: Time dependent inhibition of CYP1A2 in human liver microsomes assessed as enzyme remaining activity using cocktail of probe CYP as substrate at 50 uM; assay type: ADME; details: probe cocktail of CYP probe substrates, read-out: Activity; in short: as §1
T2 sequence (P05177 whole entry): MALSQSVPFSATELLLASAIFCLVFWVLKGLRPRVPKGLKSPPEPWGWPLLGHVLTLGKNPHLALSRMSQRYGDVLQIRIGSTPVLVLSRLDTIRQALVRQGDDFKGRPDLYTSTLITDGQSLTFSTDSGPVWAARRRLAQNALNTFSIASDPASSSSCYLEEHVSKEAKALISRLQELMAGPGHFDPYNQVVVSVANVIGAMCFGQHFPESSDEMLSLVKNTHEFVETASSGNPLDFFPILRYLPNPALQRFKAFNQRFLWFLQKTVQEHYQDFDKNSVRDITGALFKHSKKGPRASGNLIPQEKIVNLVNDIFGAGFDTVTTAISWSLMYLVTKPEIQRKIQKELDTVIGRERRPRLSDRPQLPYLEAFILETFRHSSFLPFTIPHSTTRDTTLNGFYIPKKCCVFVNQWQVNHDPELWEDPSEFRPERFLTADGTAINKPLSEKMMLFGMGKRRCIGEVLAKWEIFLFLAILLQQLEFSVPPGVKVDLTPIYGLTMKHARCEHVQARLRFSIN

CYP2C8 = biological target: T3, CYP2C8 (Homo sapiens, UniProt P10632); assay: Time dependent inhibition of CYP2C8 in human liver microsomes assessed as enzyme remaining activity using cocktail of probe CYP as substrate at 50 uM; assay type: ADME; details: probe cocktail of CYP probe substrates, read-out: Activity; in short: as §1
T3 sequence (P10632 whole entry): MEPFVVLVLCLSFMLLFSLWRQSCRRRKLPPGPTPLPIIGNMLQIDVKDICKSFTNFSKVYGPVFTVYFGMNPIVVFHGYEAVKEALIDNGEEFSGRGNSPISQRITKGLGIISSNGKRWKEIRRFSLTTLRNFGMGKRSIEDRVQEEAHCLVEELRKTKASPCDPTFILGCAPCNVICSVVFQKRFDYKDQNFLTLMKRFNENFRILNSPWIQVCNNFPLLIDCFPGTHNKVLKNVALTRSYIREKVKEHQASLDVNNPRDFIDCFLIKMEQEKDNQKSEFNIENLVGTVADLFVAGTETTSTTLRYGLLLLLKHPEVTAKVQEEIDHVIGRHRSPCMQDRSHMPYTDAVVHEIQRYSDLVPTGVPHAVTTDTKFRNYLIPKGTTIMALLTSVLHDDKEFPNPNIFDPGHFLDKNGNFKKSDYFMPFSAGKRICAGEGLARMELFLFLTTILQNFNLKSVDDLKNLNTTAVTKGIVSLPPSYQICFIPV

[4] = Cmax in CAnN.Cg-Foxnlnu/CrlCrlj mouse plasma at 100 mg/kg, po single dose measured up to 24 hrs by liquid chromatography tandem mass spectrometry; assay type: ADME, organism-based; parameters: route oral, dose 100 mg/kg, time <=24
[5] = Cmax in CAnN.Cg-Foxnlnu/CrlCrlj mouse plasma at 25 mg/kg, po single dose measured up to 24 hrs by liquid chromatography tandem mass spectrometry; assay type: ADME, organism-based; parameters: route oral, dose 25 mg/kg, time <=24
CYP2D6 = CYP2D6 (Homo sapiens, UniProt P10635); assay: Time dependent inhibition of CYP2D6 in human liver microsomes assessed as enzyme remaining activity using cocktail of probe CYP as substrate at 50 uM; assay type: ADME; details: probe cocktail of CYP probe substrates, read-out: Activity; in short: as §1
Sequence of CYP2D6 (P10635 whole entry): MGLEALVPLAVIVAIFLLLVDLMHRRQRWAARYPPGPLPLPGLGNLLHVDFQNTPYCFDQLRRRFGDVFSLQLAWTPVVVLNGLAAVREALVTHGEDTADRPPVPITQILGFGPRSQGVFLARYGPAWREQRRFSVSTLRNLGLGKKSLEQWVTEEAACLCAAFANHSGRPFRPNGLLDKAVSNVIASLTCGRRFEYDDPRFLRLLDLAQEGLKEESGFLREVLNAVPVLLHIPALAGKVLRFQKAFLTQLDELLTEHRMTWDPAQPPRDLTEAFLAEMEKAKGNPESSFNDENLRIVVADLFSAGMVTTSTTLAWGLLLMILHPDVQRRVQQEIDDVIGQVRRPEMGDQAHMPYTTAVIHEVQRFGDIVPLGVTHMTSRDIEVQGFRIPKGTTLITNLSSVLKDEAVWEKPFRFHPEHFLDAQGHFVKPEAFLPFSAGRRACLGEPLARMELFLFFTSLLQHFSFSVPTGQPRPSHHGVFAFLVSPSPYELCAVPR

[6] = Solubility in PBS; assay type: physicochemical
In short: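 Solubility measured in Dulbecco's phosphate-buffered saline.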

[7] = AUC (0 to 24 hrs) in CAnN.Cg-Foxnlnu/CrlCrlj mouse plasma at 50 mg/kg, po single dose measured up to 24 hrs by liquid chromatography tandem mass spectrometry; assay type: ADME, organism-based; parameters: route oral, dose 50 mg/kg, time <=24
[8] = Metabolic stability in mouse liver microsomes assessed as residual ratio at 0.1 uM for 30 mins; assay type: ADME, Microsome; details: read-out: Stabilty
In short: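 Compound incubated at 0.1 µM for 30 min with human or mouse liver microsomes. Residual ratio of parent determined afterwards.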

[9] = Tmax in CAnN.Cg-Foxnlnu/CrlCrlj mouse plasma at 50 mg/kg, po single dose measured up to 24 hrs by liquid chromatography tandem mass spectrometry; assay type: ADME, organism-based
BaF3 = assay: Ratio of IC50 for Mer in mouse BaF3 cells to IC50 for Axl in mouse BaF3 cells; assay type: cell-based

SMILES: Cc1ccc(-n2c(=O)c(C(=O)Nc3ccc(Oc4ncnc5c4CCN(CC4CCN(C)CC4)C5)c(F)c3)cn(C3CCCC3)c2=O)nc1
- IC50 [1]: 0.18 µM
- AUC(0-t) [2]: 22900 ng·h/mL
- AUC(0-t) [3]: 110000 ng·h/mL
- activity at 50 µM (CYP2C9): 87%
- activity at 50 µM (CYP1A2): 82%
- activity at 50 µM (CYP2C8): 84%
- Cmax [4]: 10900 ng/mL
- Cmax [5]: 2340 ng/mL
- activity at 50 µM (CYP2D6): 83%
- solubility [6]: 83 µM (≈ 55.5 µg/mL)
- AUC(0-t) [7]: 56700 ng·h/mL
- remaining at 0.5 h, 0.1 µM [8]: 66.3%
- Tmax [9]: 1 h
- Ratio IC50 (BaF3): 6.4
